{"data": "Published values pooled from the literature", "read-out": "cell growth or viability", "note": "Protocols differ between the studies behind these lines."}
{"SMILES": "O=C(N[C@@H](CSCc1ccc([N+](=O)[O-])cc1)C(=O)NO)c1ccccc1", "cell line": "NCI-H1573", "method": "MTT", "time": "48 h", "measurement": "IC50", "value": "2.37 µM"}
{"SMILES": "NCCC(=O)Nc1ccccc1/N=c1\\cc(-c2ccc3nc(N)oc3c2)oc2ccc(F)cc12", "cell line": "MOLM-13", "method": "CCK-8", "tested at": "1 µM", "measurement": "inhibition", "value": "69.8%"}
{"SMILES": "CNC(=O)c1cc(Oc2ccc(NC(=O)Nc3ccc(Cl)c(C(F)(F)F)c3)cc2)ccn1", "cell line": "Bel-7402", "method": "MTT", "time": "48 h", "measurement": "IC50", "value": "5.06 µM"}
{"SMILES": "NC(=O)C1CCCN1C(=O)Nc1ccccc1/N=c1\\cc(-c2ccc3c(c2)OCCO3)oc2cc(F)ccc12 (stereo not drawn)", "cell line": "MOLM-13", "method": "CCK-8", "tested at": "1 µM", "measurement": "inhibition", "value": "4.05%"}
{"SMILES": "COc1ncnc(C2CC2)c1-c1ncc2cnn(Cc3ccc(-c4nc(C(F)(F)F)cn4C(C)C)cc3)c2n1", "cell line": "CHP-212", "method": "SRB", "tested at": "12.5 µM", "measurement": "viability", "value": "85.3%"}
{"SMILES": "C(=N\\Nc1cc(N/N=C/c2cccc3cccnc23)nc(-c2ccccc2)n1)/c1cccc2cccnc12", "cell line": "Bel-7402", "method": "MTT", "time": "48 h", "measurement": "IC50", "value": "11.1 µM"}
{"SMILES": "CCCCCCCCCCCCCCCCCCOc1ccccc1CC(=O)OCC[N+]1(C)CCCCC1", "cell line": "NCI-H23", "method": "SRB", "tested at": "10 µM", "measurement": "inhibition", "value": "70.2%"}
{"SMILES": "COC(=O)[C@H]1[C@@H](O)[C@@]2(O)c3c(OC)cc(O[C@@H]4O[C@@H]([C@H](O)CO)CO[C@H]4OC)cc3O[C@@]2(c2ccc(OC)cc2)[C@@H]1c1ccccc1", "cell line": "C6661", "method": "MTS", "time": "72 h", "measurement": "IC50", "value": "0.005 µM"}
{"SMILES": "CCCCCCCCCCCCCCCCCCOc1cccc(CC(=O)OCCC[N+](C)(C)C)c1", "cell line": "NCI-H23", "method": "SRB", "tested at": "10 µM", "measurement": "inhibition", "value": "24.1%"}
{"SMILES": "Nc1nc2ccc(-c3c/c(=N\\c4ccccc4NC(=O)C4CCNC4)c4ccccc4o3)cc2o1 (stereo not drawn)", "cell line": "MOLM-13", "method": "CCK-8", "tested at": "1 µM", "measurement": "inhibition", "value": "41.4%"}
{"SMILES": "CCCCCCCCCCCCCCCCCCOc1ccc(CC(=O)OCC[N+]2(C)CCOCC2)cc1", "cell line": "NCI-H23", "method": "SRB", "tested at": "10 µM", "measurement": "inhibition", "value": "5.91%"}
{"SMILES": "COc1cccc2c1C(=O)c1c(O)c3c(c(O)c1C2=O)C[C@@](O)(C(=O)CO)C[C@@H]3O[C@H]1C[C@H](N)[C@H](O)[C@H](C)O1", "cell line": "CHP-212", "method": "SRB", "tested at": "41.15 nM", "measurement": "viability", "value": "50.8%"}
{"SMILES": "CNCc1ccc(-c2cc(-c3nc(-c4ccc(S(=O)(=O)C(C)C)cc4)cnc3N)on2)cc1", "cell line": "CT26", "method": "ATP luminescence", "time": "48 h", "measurement": "IC50", "value": "1.98 µM"}
{"SMILES": "CCc1nc(C(N)=O)c(Nc2ccc(N3CCC(N4CCN(C)CC4)CC3)c(OC)c2)nc1NC1CCOCC1", "cell line": "MOLM-13", "time": "72 h", "measurement": "GI50", "value": "0.032 µM"}
{"SMILES": "COc1ccc2oc(-c3ccc4nc(N)oc4c3)c/c(=N\\c3ccccc3NC(=O)CCN)c2c1", "cell line": "MOLM-13", "method": "CCK-8", "tested at": "1 µM", "measurement": "inhibition", "value": "61.4%"}
{"SMILES": "CCCCCCCCCCCCCCCCCCOc1ccccc1CC(=O)OCC[N+](C)(C)C", "cell line": "NCI-H23", "method": "SRB", "tested at": "10 µM", "measurement": "inhibition", "value": "59.8%"}
{"SMILES": "N#CSCc1cc(=O)oc2cc(O)ccc12", "cell line": "SW1573", "method": "SRB", "measurement": "GI50", "value": "5.5 µM"}
{"SMILES": "NCC(=O)Nc1ccccc1/N=c1\\cc(-c2ccc3c(c2)OCCO3)oc2cc(F)ccc12", "cell line": "MOLM-13", "method": "CCK-8", "tested at": "1 µM", "measurement": "inhibition", "value": "5.06%"}
{"SMILES": "CC(=O)O[C@H]1C(=O)[C@@]2(C)[C@H]([C@H](OC(=O)c3ccccc3)[C@]3(O)C[C@H](OC(=O)[C@H](O)[C@@H](NC(=O)c4ccccc4)c4ccccc4)C(C)=C1C3(C)C)[C@]1(OC(C)=O)CO[C@@H]1C[C@@H]2O", "cell line": "CHP-212", "method": "SRB", "tested at": "13.72 nM", "measurement": "viability", "value": "78.4%"}
{"SMILES": "COCCC(=O)Nc1ccccc1/N=c1\\cc(-c2ccc3c(c2)OCO3)oc2ccccc12", "cell line": "MOLM-13", "method": "CCK-8", "tested at": "1 µM", "measurement": "inhibition", "value": "6.03%"}
{"SMILES": "CCCCCCCCCCCCCCCCCCOc1ccc(CC(=O)OCC[N+]2(C)CCCC2)cc1", "cell line": "NCI-H23", "method": "SRB", "tested at": "10 µM", "measurement": "inhibition", "value": "6.84%"}
